In ChEMBL document CHEMBL3792374, “Discovery of a ring-opened derivative of 3-n-butylphthalide bearing NO/H2S-donating moieties as a potential anti-ischemic stroke agent” (Eur J Med Chem, 2016):

How the values were obtained:
[1] = Antiplatelet activity in rabbit platelet-rich plasma assessed as inhibition of ADP-induced platelet aggregation at 0.1 mM preincubated for 5 mins followed by addition of ADP measured within 5 mins by Borns turbidimetric method; format: functional; conditions: Oryctolagus cuniculus
Summary of the method: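 Rabbit carotid blood was citrated (3.8%, 9:1). PRP was obtained at 500 g for 10 min and PPP at 3000 g for 10 min. PRP was preincubated in duplicate for 5 min at 37 °C with 0.1 mM compound, plus carboxy-PTIO or BSS where indicated. ADP was then added and maximal light transmission recorded within 5 min, within 3 h of blood collection. Inhibition % was calculated versus control. Mean ± SD of three independent experiments.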

[2] = Induction of nitric oxide release in potassium phosphate buffer at pH 7.4 at 0.1 mM after 30 mins by Griess assay; format: physicochemical; conditions: pH 7.4, 0.5 h, 100 µM
Summary of the method: (§1)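 Compound (0.1 mM) in PBS pH 7.4 containing 2% DMSO and 5.0 mM L-cysteine was held at 37 °C for 15–300 min. Samples were taken every 15 min up to 120 min, then every 30 min. Each sample was reacted with Griess reagent for 10 min at 37 °C and absorbance read at 540 nm. Nitrite was quantified from a nitrite standard curve. Means reported; intra-group variation <10%.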

[3] = Induction of nitric oxide release in potassium phosphate buffer at pH 7.4 at 0.1 mM after 45 mins by Griess assay; format: physicochemical; conditions: pH 7.4, 0.75 h, 100 µM; summary of the method: as §1
[4] = Induction of nitric oxide release in potassium phosphate buffer at pH 7.4 at 0.1 mM after 60 mins by Griess assay; format: physicochemical; conditions: pH 7.4, 1 h, 100 µM; summary of the method: as §1
[5] = Induction of nitric oxide release in potassium phosphate buffer at pH 7.4 at 0.1 mM after 75 mins by Griess assay; format: physicochemical; conditions: pH 7.4, 1.25 h, 100 µM; summary of the method: as §1
[6] = Induction of nitric oxide release in potassium phosphate buffer at pH 7.4 at 0.1 mM after 90 mins by Griess assay; format: physicochemical; conditions: pH 7.4, 1.5 h, 100 µM; summary of the method: as §1
[7] = Induction of nitric oxide release in potassium phosphate buffer at pH 7.4 at 0.1 mM after 105 mins by Griess assay; format: physicochemical; conditions: pH 7.4, 1.75 h, 100 µM; summary of the method: as §1
[8] = Induction of nitric oxide release in potassium phosphate buffer at pH 7.4 at 0.1 mM after 120 mins by Griess assay; format: physicochemical; conditions: pH 7.4, 2 h, 100 µM; summary of the method: as §1
[9] = Induction of nitric oxide release in potassium phosphate buffer at pH 7.4 at 0.1 mM after 150 mins by Griess assay; format: physicochemical; conditions: pH 7.4, 2.5 h, 100 µM; summary of the method: as §1
[10] = Induction of nitric oxide release in potassium phosphate buffer at pH 7.4 at 0.1 mM after 180 mins by Griess assay; format: physicochemical; conditions: pH 7.4, 3 h, 100 µM; summary of the method: as §1
[11] = Induction of nitric oxide release in potassium phosphate buffer at pH 7.4 at 0.1 mM after 240 mins by Griess assay; format: physicochemical; conditions: pH 7.4, 4 h, 100 µM; summary of the method: as §1
[12] = Induction of nitric oxide release in potassium phosphate buffer at pH 7.4 at 0.1 mM after 300 mins by Griess assay; format: physicochemical; conditions: pH 7.4, 5 h, 100 µM; summary of the method: as §1
Liver [13] = assay: Induction of hydrogen sulfide release in rat liver homogenate at 100 uM after 30 mins by microplate reader method (reference value: 1.03 to 1.21%); format: functional, tissue-based
Summary of the method: (§2)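 Compound was incubated at 37 °C for 0–90 min with fresh rat liver homogenate. The reaction was stopped with 1% zinc acetate and 10% trichloroacetic acid. N,N-dimethyl-p-phenylenediamine sulfate in 7.2 M HCl and FeCl3 in 1.2 M HCl were added, and absorbance was read at 670 nm after 10 min. Values were calculated against an NaHS standard curve as cumulative % conversion to H2S, n = 6.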

Liver [14] = assay: Induction of hydrogen sulfide release in rat liver homogenate at 100 uM after 60 mins by microplate reader method (reference value: 1.03 to 1.21%); format: functional, tissue-based; summary of the method: as §2
Liver [15] = assay: Induction of hydrogen sulfide release in rat liver homogenate at 100 uM after 90 mins by microplate reader method (reference value: 1.03 to 1.21%); format: functional, tissue-based; summary of the method: as §2
[16] = Antiplatelet activity in rabbit platelet-rich plasma assessed as inhibition of ADP-induced platelet aggregation preincubated for 5 mins followed by addition of ADP measured within 5 mins by Borns turbidimetric method; format: functional; conditions: Oryctolagus cuniculus
Summary of the method: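 Platelet-rich plasma from citrated rabbit carotid blood was preincubated in duplicate at 37 °C for 5 min with compound at 0.1, 0.2, 0.4, 0.8 or 1.6 mM. ADP-induced aggregation was then recorded turbidimetrically, as maximal light transmission within 5 min. Inhibition was calculated versus vehicle control, and IC50 values were derived. Mean ± SD, n = 6, ANOVA/Tukey.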

[17] = Induction of nitric oxide release in potassium phosphate buffer at pH 7.4 at 0.1 mM after 15 mins by Griess assay; format: physicochemical; conditions: pH 7.4, 0.25 h, 100 µM; summary of the method: as §1
Liver [18] = assay: Induction of hydrogen sulfide release in rat liver homogenate at 100 uM after 15 mins by microplate reader method (reference value: 1.03 to 1.21%); format: functional, tissue-based; summary of the method: as §2

Row | Activity [2] [µM] | Activity [3] [µM] | Activity [4] [µM] | Activity [5] [µM] | Activity [6] [µM] | Activity [7] [µM] | Activity [8] [µM] | Activity [9] [µM] | Activity [10] [µM] | Activity [11] [µM] | Activity [12] [µM] | IC50 [16] [µM] | Activity [17] [µM] | SMILES | inhibition at 100 µM [1] [%] | Activity (Liver [13]) [%] | Activity (Liver [14]) [%] | Activity (Liver [15]) [%] | Activity (Liver [18]) [%]
1 |  |  |  |  |  |  |  |  |  |  |  |  |  | CCCCC(OC(=O)CN1CCN(CCOc2ccc(-c3cc(=S)ss3)cc2)CC1)c1ccccc1C(=O)Oc1ccc(/C=C/C(=O)OCCCCO[N+](=O)[O-])cc1OC (racemic) | 19.7 |  |  |  | 
2 |  |  |  |  |  |  |  |  |  |  |  |  |  | S=c1cc(-c2ccc(OCCCCCN3CCNCC3)cc2)ss1 | 16.8 |  |  |  | 
3 |  |  |  |  |  |  |  |  |  |  |  |  |  | CCCCC(OC(=O)CN1CCN(CCCOc2ccc(-c3cc(=S)ss3)cc2)CC1)c1ccccc1C(=O)Oc1ccc(/C=C/C(=O)OCCCCCCO[N+](=O)[O-])cc1OC (racemic) | 19.7 |  |  |  | 
4 |  |  |  |  |  |  |  |  |  |  |  |  |  | CCCCC(OC(=O)CN1CCN(CCCCOc2ccc(-c3cc(=S)ss3)cc2)CC1)c1ccccc1C(=O)Oc1ccc(/C=C/C(=O)OCCO[N+](=O)[O-])cc1OC (racemic) | 19.7 |  |  |  | 
5 | 2 | 3.09 | 4 | 4.4 | 4.8 | 5.1 | 5.3 | 5.46 | 5.48 | 5.51 | 5.56 | 390 | 1.45 | CCCCC(OC(=O)CN1CCN(CCCCCCOc2ccc(-c3cc(=S)ss3)cc2)CC1)c1ccccc1C(=O)Oc1ccc(/C=C/C(=O)OCCCCO[N+](=O)[O-])cc1OC (racemic) | 19.7 | 1.05 | 1.81 | 1.82 | 0.95
6 |  |  |  |  |  |  |  |  |  |  |  |  |  | CCCCC(OC(=O)CN1CCN(CCCCCOc2ccccc2)CC1)c1ccccc1C(=O)Oc1ccc(/C=C/C(=O)OCCO[N+](=O)[O-])cc1OC (racemic) | 19.8 |  |  |  | 
7 |  |  |  |  |  |  |  |  |  |  |  |  |  | CCCCC(OC(=O)CN1CCN(CCCOc2ccc(-c3cc(=S)ss3)cc2)CC1)c1ccccc1C(=O)Oc1ccc(/C=C/C(=O)OCCO[N+](=O)[O-])cc1OC (racemic) | 19.7 |  |  |  | 
8 | 3.17 | 4.13 | 4.98 | 5.53 | 5.97 | 6.41 | 6.88 | 7.28 | 7.47 | 7.51 | 7.51 | 430 | 1.96 | CCCCC(OC(=O)CN1CCN(CCCCCCOc2ccc(-c3cc(=S)ss3)cc2)CC1)c1ccccc1C(=O)Oc1ccc(/C=C/C(=O)OCCO[N+](=O)[O-])cc1OC (racemic) | 19.7 | 1.73 | 2.39 | 2.41 | 1.6
9 | 1.27 | 1.89 | 2.22 | 2.36 | 2.56 | 2.98 | 3.18 | 3.25 | 3.23 | 3.32 | 3.32 | 430 | 0.91 | CCCCC(OC(=O)CN1CCN(CCCOc2ccc(-c3cc(=S)ss3)cc2)CC1)c1ccccc1C(=O)Oc1ccc(/C=C/C(=O)OCCCCO[N+](=O)[O-])cc1OC (racemic) | 19.7 | 0.83 | 1.21 | 1.23 | 0.65
10 |  |  |  |  |  |  |  |  |  |  |  |  |  | CCCCC(OC(=O)CN1CCN(CCCCCOc2ccc(-c3cc(=S)ss3)cc2)CC1)c1ccccc1C(=O)Oc1ccc(/C=C/C(=O)OCCCCO[N+](=O)[O-])cc1OC (racemic) | 19.7 |  |  |  | 
11 |  |  |  |  |  |  |  |  |  |  |  |  |  | CCCCC(OC(=O)CN1CCN(CCOc2ccc(-c3cc(=S)ss3)cc2)CC1)c1ccccc1C(=O)Oc1ccc(/C=C/C(=O)OCCO[N+](=O)[O-])cc1OC (racemic) | 19.7 |  |  |  | 
12 | 2.24 | 3.26 | 4 | 4.36 | 4.68 | 4.98 | 5.09 | 5.3 | 5.31 | 5.33 | 5.38 | 320 | 1.17 | CCCCC(OC(=O)CN1CCN(CCCCOc2ccc(-c3cc(=S)ss3)cc2)CC1)c1ccccc1C(=O)Oc1ccc(/C=C/C(=O)OCCCCCCO[N+](=O)[O-])cc1OC (racemic) | 19.7 | 0.92 | 1.33 | 1.35 | 0.75
13 | 4.21 | 5.98 | 6.58 | 7.84 | 8.14 | 8.64 | 8.76 | 9.25 | 9.29 | 9.44 | 9.57 | 210 | 2.37 | CCCCC(OC(=O)CN1CCN(CCOc2ccc(-c3cc(=S)ss3)cc2)CC1)c1ccccc1C(=O)Oc1ccc(/C=C/C(=O)OCCCCCCO[N+](=O)[O-])cc1OC (racemic) | 19.7 | 2.83 | 3.74 | 3.82 | 2.62
14 |  |  |  |  |  |  |  |  |  |  |  |  |  | CCCCC(OC(=O)CN1CCN(CCCCCOc2ccc(-c3cc(=S)ss3)cc2)CC1)c1ccccc1C(=O)Oc1ccc(/C=C/C(=O)OCCCCCCO[N+](=O)[O-])cc1OC (racemic) | 19.7 |  |  |  | 
15 |  |  |  |  |  |  |  |  |  |  |  |  |  | CCCCC(OC(=O)CN1CCN(CCCCCOc2ccc(-c3cc(=S)ss3)cc2)CC1)c1ccccc1C(=O)Oc1ccc(/C=C/C(=O)OC)cc1OC (racemic) | 27.8 |  |  |  | 
16 | 5.45 | 6.09 | 7.88 | 8.28 | 9.11 | 9.58 | 10.01 | 10.12 | 10.14 | 10.18 | 10.22 | 190 | 3.01 | CCCCC(OC(=O)CN1CCN(CCCCCCOc2ccc(-c3cc(=S)ss3)cc2)CC1)c1ccccc1C(=O)Oc1ccc(/C=C/C(=O)OCCCCCCO[N+](=O)[O-])cc1OC (racemic) | 19.7 | 2.83 | 3.3 | 3.32 | 2.53
17 | 3.86 | 4.58 | 6.13 | 7.04 | 7.45 | 8.3 | 8.37 | 8.32 | 8.34 | 8.25 | 8.37 | 360 | 2.1 | CCCCC(OC(=O)CN1CCN(CCCCOc2ccc(-c3cc(=S)ss3)cc2)CC1)c1ccccc1C(=O)Oc1ccc(/C=C/C(=O)OCCCCO[N+](=O)[O-])cc1OC (racemic) | 19.7 | 1.85 | 2.71 | 2.72 | 1.74
18 |  |  |  |  |  |  |  |  |  |  |  |  |  | CCCCC(OC(=O)CCl)c1ccccc1C(=O)Oc1ccc(/C=C/C(=O)OCCO[N+](=O)[O-])cc1OC (racemic) | 18 |  |  |  | 
